Laboratory results: ChEMBL document CHEMBL1124260, “Synthesis and antitumor activity of quaternary ellipticine glycosides, a series of novel and highly active antitumor agents” (1988)

What was measured:
Mus musculus [1] = test: Antitumor activity against ip implanted syngeneic L1210 leukemia in mouse after ip administration of 60 mg/kg for 5 days expressed as increase in mean life span; assay type: functional; conditions: 120 h, route intraperitoneal
Summary of the method: (§1)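 Drug was dissolved in 0.9% NaCl, diluted just before use and given ip once daily for 5 consecutive days, starting 24 h after transplant. ILS % = mean survival time of treated vs control mice, observed for 80 days.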

Mus musculus [2] = test: Antitumor activity against ip implanted P388 leukemia in mouse after ip administration of 30 mg/kg for 5 days expressed as increase in mean life span; assay type: functional; conditions: 120 h, route intraperitoneal
Summary of the method: (§2)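 Saline-dissolved drug was given ip daily for 5 consecutive days, beginning 24 h post-transplant. ILS % was calculated from treated vs control mean survival time over an 80-day observation period.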

Mus musculus [3] = test: Antitumor activity against ip implanted L1210 leukemia in mouse after ip administration of 20 mg/kg for 5 days expressed as increase in mean life span; assay type: functional; conditions: 120 h, route intraperitoneal; summary of the method: as §1
Mus musculus [4] = test: Number of survivors out of 6 ip implanted L1210 leukemia mouse tested after 80 days at 20 mg/kg; assay type: functional; conditions: route intraperitoneal
Summary of the method: (§3)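 Female BDF1 mice implanted ip with ascitic fluid holding 10^5 L1210 cells. Saline-dissolved drug given ip daily on days 1-5, starting 24 h after implant. Six mice per dose group, followed 80 days. Survivors/total counted at day 80; ILS % from mean survival time vs controls.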

Mus musculus [5] = test: Inhibition of sc implanted syngeneic colon 38 carcinoma by ip administration at 40 mg/kg on 1, 3, 5, 7, 9 days measured as inhibition ratio; assay type: functional; conditions: route subcutaneous
Summary of the method: (§4)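 Tumor homogenate (70 mg) implanted into the axillary region of female BDF1 mice. Drug dissolved in 0.9% NaCl and diluted with saline just before use, then given ip on days 1, 3, 5, 7 and 9. Tumor length and width were measured by caliper on day 20 after inoculation and converted to estimated weight. Result reported as treated vs control tumor weight, T/C %.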

Mus musculus [6] = test: Number of survivors out of 6 ip implanted P388 leukemia in mouse after ip administration of 10 mg/kg after 80 days; assay type: functional; conditions: route intraperitoneal
Summary of the method: (§5)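 P388 leukemia, 10^6 ascitic cells implanted ip in female BDF1 mice. Drug in saline given ip for 5 consecutive days from 24 h after transplant. Groups of six per dose level. Survivors/total recorded at the 80-day end of observation; ILS % from treated/control mean survival time.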

Mus musculus [7] = test: Number of survivors out of 6 ip implanted L1210 leukemia mouse, tested after 80 days at 30 mg/kg; assay type: functional; conditions: route intraperitoneal; summary of the method: as §3
Mus musculus [8] = test: Antitumor activity against ip implanted L1210 leukemia in mouse after iv administration of 8 mg/kg for 5 days expressed as increase in mean life span; conditions: 120 h
Mus musculus [9] = test: Antitumor activity against ip implanted P388 leukemia in mouse after iv administration of 32 mg/kg for 5 days expressed as increase in mean life span; conditions: 120 h
Mus musculus [10] = test: Effect on ip implanted syngeneic B16 melanoma by ip administration of 20 mg/kg for 9 days measured as increase in mean life span; conditions: 216 h
Mus musculus [11] = test: Number of survivors out of 6 ip implanted P388 leukemia in mouse after ip administration of 20 mg/kg after 80 days; assay type: functional; conditions: route intraperitoneal; summary of the method: as §5
Mus musculus [12] = test: Antitumor activity against ip implanted P388 leukemia in mouse after ip administration of 40 mg/kg for 5 days expressed as increase in mean life span; assay type: functional; conditions: 120 h, route intraperitoneal; summary of the method: as §2
Mus musculus [13] = test: Antitumor activity against ip implanted L1210 leukemia in mouse after ip administration of 40 mg/kg for 5 days expressed as increase in mean life span; assay type: functional; conditions: 120 h, route intraperitoneal; summary of the method: as §1
Mus musculus [14] = test: Antitumor activity against ip implanted L1210 leukemia in mouse after iv administration of 32 mg/kg for 5 days expressed as increase in mean life span; conditions: 120 h
Mus musculus [15] = test: Number of survivors out of 6 ip implanted L1210 leukemia in mouse after ip administration of 40 mg/kg after 80 days; assay type: functional; conditions: route intraperitoneal; summary of the method: as §3
Mus musculus [16] = test: Number of survivors out of 6 ip implanted L1210 leukemia in mouse after ip administration of 20 mg/kg after 80 days; assay type: functional; conditions: route intraperitoneal; summary of the method: as §3
Mus musculus [17] = test: Inhibition of sc implanted syngeneic colon 38 carcinoma by ip administration at 20 mg/kg on 1, 3, 5, 7, 9 days measured as inhibition ratio; assay type: functional; conditions: route subcutaneous; summary of the method: as §4
Mus musculus [18] = test: Inhibition of sc implanted syngeneic colon 38 carcinoma by ip administration at 30 mg/kg on 1, 3, 5, 7, 9 days measured as inhibition ratio; assay type: functional; conditions: route intraperitoneal; summary of the method: as §4
Mus musculus [19] = test: Antitumor activity against ip implanted P388 leukemia in mouse after ip administration of 10 mg/kg for 5 days expressed as increase in mean life span; assay type: functional; conditions: 120 h, route intraperitoneal; summary of the method: as §2
Mus musculus [20] = test: Effect on ip implanted syngeneic B16 melanoma by ip administration for 9 days at 5 mg/kg was measured as increase in mean life span; conditions: 216 h
Mus musculus [21] = test: Antitumor activity against ip implanted P388 leukemia in mouse after ip administration of 20 mg/kg for 5 days expressed as increase in mean life span; assay type: functional; conditions: 120 h, route intraperitoneal; summary of the method: as §2
Mus musculus [22] = test: Antitumor activity against ip implanted L1210 leukemia in mouse after ip administration of 1.25 mg/kg for 5 days expressed as increase in mean life span; assay type: functional; conditions: 120 h, route intraperitoneal; summary of the method: as §1
Mus musculus [23] = test: Antitumor activity against ip implanted L1210 leukemia in mouse after ip administration of 5 mg/kg for 5 days expressed as increase in mean life span; assay type: functional; conditions: Mus musculus, L1210, ip, 120 h, route intraperitoneal; summary of the method: as §1
Mus musculus [24] = test: Antitumor activity against ip implanted L1210 leukemia in mouse after iv administration of 16 mg/kg for 5 days expressed as increase in mean life span; conditions: 120 h
Mus musculus [25] = test: Antitumor activity against ip implanted P388 leukemia in mouse after ip administration of 5 mg/kg for 5 days expressed as increase in mean life span; assay type: functional; conditions: 120 h, route intraperitoneal; summary of the method: as §2
Mus musculus [26] = test: Number of survivors out of 6 ip implanted P388 leukemia in mouse after ip administration of 40 mg/kg after 80 days; assay type: functional; conditions: route intraperitoneal; summary of the method: as §5
Mus musculus [27] = test: Antitumor activity against ip implanted L1210 leukemia in mouse after ip administration of 30 mg/kg for 5 days expressed as increase in mean life span; assay type: functional; conditions: Mus musculus, L1210, ip, 120 h, route intraperitoneal; summary of the method: as §1
Mus musculus [28] = test: Antitumor activity against ip implanted L1210 leukemia in mouse after ip administration of 10 mg/kg for 5 days expressed as increase in mean life span; assay type: functional; conditions: route intraperitoneal, 10 mg/kg; summary of the method: as §1
Mus musculus [29] = test: Number of survivors out of 6 ip implanted L1210 leukemia in mouse after ip administration of 10 mg/kg after 80 days; assay type: functional; conditions: route intraperitoneal; summary of the method: as §3
Mus musculus [30] = test: Antitumor activity against ip implanted P388 leukemia in mouse after ip administration of 1.25 mg/kg for 5 days expressed as increase in mean life span; assay type: functional; conditions: 120 h, route intraperitoneal; summary of the method: as §2
Mus musculus [31] = test: Effect on ip implanted syngeneic B16 melanoma by ip administration for 9 days at 10 mg/kg was measured as increase in mean life span; conditions: 216 h
Mus musculus [32] = test: Antitumor activity against ip implanted P388 leukemia in mouse after iv administration of 2.5 mg/kg for 5 days expressed as increase in mean life span; conditions: 120 h
Mus musculus [33] = test: Effect on ip implanted syngeneic B16 melanoma by ip administration for 9 days at 2.5 mg/kg was measured as increase in mean life span; conditions: 216 h
Mus musculus [34] = test: Number of survivors out of 6 ip implanted P388 leukemia in mouse after ip administration of 2.5 mg/kg after 80 days; assay type: functional; conditions: route intraperitoneal; summary of the method: as §5
Mus musculus [35] = test: Inhibition of sc implanted syngeneic colon 38 carcinoma by ip administration at 2.5 mg/kg on 1, 3, 5, 7, 9 days measured as inhibition ratio; assay type: functional; conditions: route subcutaneous; summary of the method: as §4
Mus musculus [36] = test: Antitumor activity against ip implanted L1210 leukemia in mouse after ip administration of 2.5 mg/kg for 5 days expressed as increase in mean life span; assay type: functional; conditions: 120 h, route intraperitoneal; summary of the method: as §1
Mus musculus [37] = test: Antitumor activity against ip implanted L1210 leukemia in mouse after iv administration of 2.5 mg/kg for 5 days expressed as increase in mean life span; conditions: 120 h
Mus musculus [38] = test: Antitumor activity against ip implanted P388 leukemia in mouse after ip administration of 2.5 mg/kg for 5 days expressed as increase in mean life span; assay type: functional; conditions: 120 h, route intraperitoneal; summary of the method: as §2
Mus musculus [39] = test: Antitumor activity against ip implanted L1210 leukemia in mouse after ip administration of 120 mg/kg for 5 days expressed as increase in mean life span; assay type: functional; conditions: 120 h, route intraperitoneal; summary of the method: as §1
Mus musculus [40] = test: Antitumor activity against ip implanted syngeneic P388 leukemia in mouse after ip administration of 60 mg/kg for 5 days expressed as increase in mean life span; assay type: functional; conditions: 120 h, route intraperitoneal; summary of the method: as §2

## Cc1c2ccncc2c(C)c2c1[nH]c1ccc(O)cc12
Mus musculus [1]
  ILS at 60 mg/kg: 79%
Mus musculus [2]
  ILS at 30 mg/kg: 91%

## Cc1c2cc[n+]([C@@H]3O[C@H](CO)[C@H](O)[C@H](O)[C@H]3O)cc2c(C)c2c1[nH]c1ccc(O)cc12.[Br-]
Mus musculus [3]
  ILS at 20 mg/kg: > 729%
Mus musculus [4]
  Cures: 4

## Cc1c2cc[n+](C3O[C@@H](CO)[C@H](O)[C@@H]3O)cc2c(C)c2c1[nH]c1ccccc12.[Br-] (stereo partly drawn)
Mus musculus [3]
  ILS at 20 mg/kg: 80%
Mus musculus [4]
  Cures: 0

## Cc1c2cc[n+]([C@@H]3O[C@H](CO)[C@H](O)[C@@H]3O)cc2c(C)c2c1[nH]c1ccc(O)cc12.[Cl-] (stereo in doubt; 43a)
Mus musculus [5]
  T/C: 8%
Mus musculus [6]
  Cures: 2
Mus musculus [7]
  Cures: 6
Mus musculus [8]
  ILS at 8 mg/kg: 49%
Mus musculus [9]
  ILS at 32 mg/kg: 176%
Mus musculus [10]
  ILS at 20 mg/kg: 77%
Mus musculus [11]
  Cures: 4
Mus musculus [12]
  ILS at 40 mg/kg: > 220%
Mus musculus [13]
  ILS at 40 mg/kg: > 281%
Mus musculus [14]
  ILS at 32 mg/kg: 134%
Mus musculus [15]
  Cures: 1
Mus musculus [16]
  Cures: 3
Mus musculus [17]
  T/C: 61%
Mus musculus [3]
  ILS at 20 mg/kg: > 503%
Mus musculus [18]
  T/C: 19%
Mus musculus [19]
  ILS at 10 mg/kg: > 332%
Mus musculus [20]
  ILS at 5 mg/kg: 39%
Mus musculus [21]
  ILS at 20 mg/kg: > 510%
Mus musculus [22]
  ILS at 1.25 mg/kg: 46%
Mus musculus [23]
  ILS at 5 mg/kg: 102%
Mus musculus [24]
  ILS at 16 mg/kg: 81%
Mus musculus [25]
  ILS at 5 mg/kg: 158%
Mus musculus [26]
  Cures: 2
Mus musculus [27]
  ILS at 30 mg/kg: > 967%
Mus musculus [28]
  ILS: >377%
Mus musculus [29]
  Cures: 2
Mus musculus [30]
  ILS at 1.25 mg/kg: 68%
Mus musculus [31]
  ILS at 10 mg/kg: 44%

## COc1cccc2c1C(=O)c1c(O)c3c(c(O)c1C2=O)C[C@@](O)(C(=O)CO)C[C@@H]3O[C@H]1C[C@H](N)[C@H](O)[C@H](C)O1 [DOXORUBICIN]
Mus musculus [32]
  ILS at 2.5 mg/kg: 65%
Mus musculus [33]
  ILS at 2.5 mg/kg: > 257%
Mus musculus [34]
  Cures: 5
Mus musculus [35]
  T/C: 31%
Mus musculus [36]
  ILS at 2.5 mg/kg: 90%
Mus musculus [37]
  ILS at 2.5 mg/kg: 30%
Mus musculus [38]
  ILS at 2.5 mg/kg: > 675%

## Cc1c2ccncc2c(C)c2c1[nH]c1ccccc12 [ELLIPTECINE]
Mus musculus [39]
  ILS at 120 mg/kg: 128%
Mus musculus [40]
  ILS at 60 mg/kg: 139%
